# Source: PubChem
# Compounds with a hit are over-represented: about 3.3% of the library has one in this group of screens.
# Myeloid diff MLP: promotes myeloid progenitor differentiation; ER-HoxA9 myeloid progenitors, lysozyme-GFP differentiation, flow cytometry; calls only at 10 µM; 360,000 tested, 1% active;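 active = normalized GFP-positive differentiation at or above the plate's own cutoff, the solvent-only control mean plus 3 SD; inconclusive = no clear call, values can overlap the other calls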;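 also: cells exposed to compound for four days before flow analysis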
# Arr AP2 block: human beta-arrestin and AP2 interaction inhibition. FITC-arrestin peptide / GST-AP2 beads, flow cytometry; AP2 beta2 appendage carries R879A mutation. inhibition, % at 10 µM. 340,000 tested, 0.31% active. AID 504490;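 active = inhibition above a set limit, near 3 SD of compounds lacking own fluorescence, cut at about 54% in these data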;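 also: plate controls were DMSO wells for no effect and 5 µM unlabelled arrestin peptide for full effect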
#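 Material – AP2 appendage R879A on GSH beads · Buffer or medium – PBS with 0.05% Tween 20 and 0.1% BSA · Probe or stimulus – fluorescein-tagged arrestin peptide at 50 nM final · Incubation – compound with beads 12 min RT, then probe 1 h RT · Detection – high-throughput flow cytometry of beads, ex 488, em 535 nm · Evaluation – percent response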
# Exocytosis inh: blocks lytic granule exocytosis; TALL-104 LAMP-1 surface exposure, flow cytometry; cells stimulated with thapsigargin and PMA; inhibition, % at 10 µM; 360,000 tested, 0.66% active;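 active = inhibition above about 55%, limit read from the data; inconclusive = no clear call, values can overlap the other calls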
# CendR NRP1 mod: alters CendR peptide binding to human NRP-1. O14786. FAM-RPARPAR peptide binding to NRP-1, fluorescence polarization. inhibition, % at 25 µM. 360,000 tested, 0.85% active. AID 602438;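 active = inhibition or corrected inhibition above about 18%, plus a signal ratio from 0.5 to 1.5, limit read from the data, passing the limit was not always enough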
# ATG4B inhibitor: ATG4B (human) cysteine protease inhibition; inhibition, % at 8.33 µM; ATG4B cleavage of LC3-PLA2, NBD-HPC fluorescence, 1 h; 340,000 tested, 0.51% active; Q9Y4P1; in the data active = inhibition above about 40%
# ABCB6 inh 2: blocks the human ABCB6 transporter; Q9NP58; K562-ABCB6 porphyrin accumulation, flow cytometry, 1 h; hits give low values; fluorescence ratio to DMSO, % at 10 µM; AID 602162; 360,000 tested, 0.19% active;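 active = fluorescence ratio to DMSO below 75%, the collection mean minus 3 SD; inconclusive = too few cells collected in the well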;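 also: signal is porphyrin accumulated inside mitochondria; 100% equals median channel fluorescence of DMSO control wells; lower ratio means ABCB6 inhibition with less porphyrin fluorescence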
# Target sequence (Q9NP58 whole entry, looked up): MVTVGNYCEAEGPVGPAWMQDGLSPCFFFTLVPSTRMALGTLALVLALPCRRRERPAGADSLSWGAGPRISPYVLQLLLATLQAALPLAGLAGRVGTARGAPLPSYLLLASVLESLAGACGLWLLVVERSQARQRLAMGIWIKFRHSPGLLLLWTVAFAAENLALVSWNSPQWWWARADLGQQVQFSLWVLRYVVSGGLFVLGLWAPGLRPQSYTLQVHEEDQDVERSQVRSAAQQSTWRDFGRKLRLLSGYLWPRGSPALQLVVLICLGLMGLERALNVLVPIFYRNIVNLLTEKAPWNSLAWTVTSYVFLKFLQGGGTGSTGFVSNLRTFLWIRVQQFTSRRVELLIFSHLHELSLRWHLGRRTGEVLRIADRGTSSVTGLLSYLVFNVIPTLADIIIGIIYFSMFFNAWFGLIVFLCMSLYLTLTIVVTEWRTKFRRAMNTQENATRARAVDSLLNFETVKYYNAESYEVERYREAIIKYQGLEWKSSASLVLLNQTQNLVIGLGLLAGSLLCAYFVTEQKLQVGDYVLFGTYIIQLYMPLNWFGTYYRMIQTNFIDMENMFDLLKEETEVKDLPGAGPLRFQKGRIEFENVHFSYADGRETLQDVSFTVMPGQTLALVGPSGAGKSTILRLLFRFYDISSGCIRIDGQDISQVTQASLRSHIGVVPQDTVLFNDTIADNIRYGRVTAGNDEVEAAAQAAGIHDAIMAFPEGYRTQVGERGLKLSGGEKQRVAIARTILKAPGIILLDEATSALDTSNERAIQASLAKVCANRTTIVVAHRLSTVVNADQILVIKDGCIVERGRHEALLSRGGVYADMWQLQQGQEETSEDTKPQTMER
# An asterisk follows results filed as active; i = inactive; ? = inconclusive; nt = no result given; + = active, no number.
SMILES,Myeloid diff MLP,Arr AP2 block,Exocytosis inh,CendR NRP1 mod,ATG4B inhibitor,ABCB6 inh 2
CC1=C(C(=O)N(C(C)C)C(C)C)CC(CC(=O)NC2CCCC2)C(=O)N1Cc1ccc(F)cc1 (stereo unspecified),i,nt,4.2,6.2,nt,96.0
CC(=O)NCCn1ccc2ccccc21,i,-1.6,0.3,31.5*,2.2,193.0
COc1ccc(NC(=O)CCCn2cc([N+](=O)[O-])cn2)cc1,i,-6.2,-1.2,2.6,4.6,93.0
COc1ccccc1Nc1nc(N)nc(CSC(=S)N2CCCCC2C)n1 (stereo unspecified),i,10.3,-0.6,-5.7,-5.0,95.0
COc1ccc(-n2nnnc2SCC(=O)NNC(=O)c2ccc([N+](=O)[O-])cc2)cc1,i,4.8,17.1,-10.9,28.2,69.0*
O=C(CNC(=O)c1ccccc1)N/N=C/c1cn[nH]c1-c1ccccc1,i,-27.8,2.6,9.3,-8.0,98.0
Nc1ccc2sc(N)nc2c1,+,17.6,-2.9,8.1,-3.9,91.0
COC(=O)CSc1cc([N+](=O)[O-])ccc1NC(=O)OC,+,2.1,-1.9,-3.4,-11.9,162.0
COC(=O)CCCCCNC(=S)Nc1ccc2[nH]c(=O)[nH]c2c1,i,-10.8,6.9,0.0,1.9,99.0
C=C1C2=C(C(=O)N1OC)[C@@H](O)[C@@](C)(O)[C@@H](CCCCC)O2,?,nt,-1.9,-16.8,nt,114.0
Cc1cc(C(=O)OCC(=O)NCc2ccccc2Cl)c(C)o1,i,2.3,-8.4,6.8,5.1,99.0
COC1=CC(=O)C(C2CC(=O)c3c(O)cc(O)cc3O2)=CC1=O (stereo unspecified),i,24.7,67.1*,8.6,-0.5,97.0
c1ccc(CNC2CC3CCC2C3)cc1 (stereo unspecified),i,-0.2,-1.1,23.6*,-2.6,99.0
CC(Cc1c[nH]c2ccccc12)NC(=O)OCCCl (stereo unspecified),+,3.6,-3.4,2.3,-0.8,91.0
CCN(Cc1ccncc1)C(=O)CSc1ccc2ccccc2c1,i,21.3,-2.5,-3.2,-33.0,96.0
Cn1cccc1C(=O)NC(=O)COC(=O)C12CC3CC(CC(O)(C3)C1)C2,i,1.9,0.4,-8.9,-0.8,104.0
CCCCCCCC(=O)NNC(=O)c1c(O)c2ccccc2n(CC)c1=O,+,15.3,-0.6,1.6,-4.3,112.0
Nc1ccc(S(=O)(=O)Nc2nccc(/C=C/c3cccc([N+](=O)[O-])c3)n2)cc1,i,nt,5.6,1.4,nt,91.0
COc1cc(CNCC2CCCO2)ccc1OCC(N)=O (stereo unspecified),i,50.3,-1.7,13.1,-7.0,93.0
CCOc1[nH]n(-c2ccc(Cl)cc2)c(=O)c1C=Nc1ccc(OC)cc1,+,0.7,-0.8,3.7,-4.7,92.0
COc1ccc(S(=O)(=O)N2CCCCCC2)cc1NC(=O)c1ccccc1S(C)(=O)=O,i,-5.0,-1.0,-4.4,-0.3,99.0
O=C(Cn1cnc2ccccc21)N1CCN(S(=O)(=O)c2ccccc2)CC1,i,-23.9,1.6,-0.9,-2.1,94.0
COc1cccc(N(C(=O)CCl)C(C(=O)NCCc2ccccc2)c2cccs2)c1 (stereo unspecified),i,0.7,14.2,-18.7,6.5,104.0
CN(C)c1ccc(NC(=O)c2cccc([N+](=O)[O-])c2)c2ccccc12,+,-0.2,-6.3,-7.3,1.4,142.0
